Hits are enriched below; roughly 1.9% of the tested compounds scored in any of these assays.
TLR4-MyD88 BLA: blocks binding of human TLR4 to MyD88; 200,000 tested, 0.18% active; O00206+Q99836; HeLa CL3-4 TLR4/MyD88 BLA complementation, FRET ratio; inhibition, % at 8.4 µM; in the data active = inhibition above about 25%;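 note: 0% = vehicle and 100% = reference inhibitor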
NTR1 agonist: agonists of human neurotensin receptor NTR1. P30989. NTR1-U2OS beta-arrestin-GFP spot imaging, agonist mode. activation, % at 20 µM. 330,000 tested, 0.17% active. AID 493036;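 active = activation at or above 40% of the spot to cytoplasm intensity ratio, with at least 20 cells analyzed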;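 note: 0% = DMSO without peptide and 100% = 100 nM NTR1 peptide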
MC4R ag barr: activates human MC4R beta-arrestin recruitment | P32245 | U2OS MC4R beta-arrestin complementation, luminescence; percent of melanotan II response, DMSO zero | activation, % at 8.9 µM | 360,000 tested, 0.98% active | AID 540308;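 active = activation above a per-plate cutoff, the mean activation of sample wells on that plate plus 3 SD, cut at about 8% in these data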
NOD2 RIPK2 PPI: inhibitors of human NOD2-RIPK2 interaction; O43353; inhibition, % at 4.98 µM; CHO BLA complementation NOD2-RIPK2, CCF4 ratio; 360,000 tested, 0.38% active; in the data active = inhibition above about 21%;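 note: 0% = vehicle only and 100% = reference blocker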
Target sequence (O43353 whole entry, looked up): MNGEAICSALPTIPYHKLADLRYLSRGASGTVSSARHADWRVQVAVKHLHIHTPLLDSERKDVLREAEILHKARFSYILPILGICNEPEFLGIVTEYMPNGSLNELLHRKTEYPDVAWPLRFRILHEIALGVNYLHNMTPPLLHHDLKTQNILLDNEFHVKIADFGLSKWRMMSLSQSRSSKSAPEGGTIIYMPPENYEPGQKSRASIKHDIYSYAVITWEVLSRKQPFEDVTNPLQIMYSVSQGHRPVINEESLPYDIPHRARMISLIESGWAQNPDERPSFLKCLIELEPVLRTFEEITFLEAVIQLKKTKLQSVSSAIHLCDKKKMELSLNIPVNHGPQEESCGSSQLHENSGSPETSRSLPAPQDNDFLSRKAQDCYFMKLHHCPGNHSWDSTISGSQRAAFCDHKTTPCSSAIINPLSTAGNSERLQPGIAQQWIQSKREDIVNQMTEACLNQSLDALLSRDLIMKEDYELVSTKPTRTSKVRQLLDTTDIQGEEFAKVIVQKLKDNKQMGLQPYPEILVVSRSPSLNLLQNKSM
MC4R antag cAMP: human MC4R antagonism in cAMP assay | MC4R-expressing cells, MTII-stimulated cAMP, LANCE TR-FRET | inhibition, % at 6.5 µM | 360,000 tested, 0.48% active | AID 540295;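 active = inhibition above its plate's cutoff, the mean of tested wells on that plate plus 3 SD, cut at about 29% in these data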;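 note: 0% = Melanotan II alone and 100% = Melanotan II plus saturating MCL0020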
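Assay system: U2OS-MC4R stable cell line; Also added: Melanotan II; Technique: Eu-cAMP/anti-cAMP TR-FRET, emission 671 nm; Times: 30-min compound, 1-h challenge, 1-h detection, room temperature.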
TLR9-MyD88 inh: TLR9-MyD88 interaction inhibition. Q9NR96+Q99836. CHO BLA complementation TLR9-MyD88, CCF4 FRET ratio. inhibition, % at 4.98 µM. 340,000 tested, 0.21% active. AID 504734;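 active = inhibition above the mean over all tested compounds plus 3 SD, cut at about 21% in these data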;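 note: 0% = DMSO only wells and 100% = clavulanate BLA inhibitor control wells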
NOD2-RIPK2 conf: confirmation of human NOD2-RIPK2 interaction inhibitors; shares compounds with NOD2 RIPK2 PPI; CHO cells, NOD2-RIPK2 BLA complementation, CCF4 FRET; inhibition, % at 4.98 µM; 1,200 tested, 70% active; AID 624370;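 active = mean inhibition across replicates above a set limit taken from the earlier primary screen, cut at about 21% in these data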;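 note: 0% = DMSO-only wells and the high end = clavulanate BLA-blocked wells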
NOD2 BLA counter: hits BLA reporter in NOD2-RIPK2 inhibitor counterscreen; 1,200 tested, 57% active; shares compounds with NOD2 RIPK2 PPI; inhibition, % at 4.98 µM; CHO BLA reporter, CCF4 FRET ratio;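 active = mean inhibition above the low-control mean inhibition plus three low-control SD, cut at about 11% in these data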;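 note: 0% = DMSO only wells and 100% = clavulanate high control wells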
An asterisk follows results filed as active; · = not tested or not shown.

SMILES | TLR4-MyD88 BLA | NTR1 agonist | MC4R ag barr | NOD2 RIPK2 PPI | MC4R antag cAMP | TLR9-MyD88 inh | NOD2-RIPK2 conf | NOD2 BLA counter
Cc1ccccc1NC(=O)c1c(F)c(F)c(F)c(F)c1F | 6 | 4 | 0 | 4 | 18 | -11 | · | ·
Cc1ccc2c(c1)c1c3n2CCN(C(=O)CN2CCN(C)CC2)C3CCC1 (stereo not drawn) | 5 | -3 | -2 | 8 | -6 | 3 | · | ·
Cc1c2cnn(CC(=O)Nc3c(F)c(F)cc(F)c3F)c(=O)c2c(C)n1Cc1ccccc1F | 17 | 0 | 25* | 24* | 22 | -4 | 10 | -1
CCOc1cc(CC(=O)N[C@@H](CC(C)C)c2ccccc2N2CCCCC2)ccc1C(=O)O | · | -1 | 1 | -13 | 4 | 0 | · | ·
Cc1ccccc1NC(=O)c1sc2nc3c(c(-c4ccco4)c2c1N)CCCC3 | 17 | 14 | 1 | 39* | -4 | 11 | 51* | 56*
Cc1ccc(S(=O)(=O)N(C)C)cc1NC(=O)CSc1ncc(C(F)(F)F)cc1Cl | 4 | -1 | 0 | -5 | 9 | -2 | · | ·
Nc1nc2ncccn2c1-c1ccc(F)c(F)c1 | · | · | · | 28* | · | · | 19 | 20*
O=C(CN1CCN(S(=O)(=O)c2ccc(Br)cc2)CC1)N/N=C/c1ccc(Cl)c([N+](=O)[O-])c1 | -4 | 13 | -2 | 33* | 28 | 16 | 32* | 4
COc1ccc(C2=NN(c3ccc(C(=O)O)cc3)C(c3ccc(OC)c(OC)c3)C2)cc1 (stereo not drawn) | · | 2 | 3 | 25* | -11 | 9 | 20 | 31*
CCOc1cc(/C=N\NC(=O)c2ccc(NC(=O)C(C)(C)C)cc2)ccc1OC(=O)c1ccc(C)cc1 | -10 | 2 | 4 | 0 | -4 | 7 | · | ·
COc1ccc(-c2cc(C(=O)Nc3ccccc3SC)no2)cc1 | -5 | -2 | 0 | 2 | 0 | -11 | · | ·
COc1ccc(C(=O)OCC(=O)NC(=O)NC2CCCC2)cc1OC | · | -2 | 1 | -5 | 2 | -8 | · | ·
CN1C(=O)c2cccc3c(S(=O)(=O)N(C)C)ccc1c23 | · | 0 | -1 | 22* | -5 | 10 | 11 | 16*
COc1ccc(C(=O)NNC(=O)c2cc3ccccc3cc2O)cc1 | · | 0 | -1 | 31* | 10 | 10 | 5 | 8
Cn1cc(/C=C/C(=O)c2ccccc2)c2ccccc21 | · | 8 | 0 | 25* | -3 | 10 | 25* | 28*
O=C(O)c1cc(Cl)ccc1-c1ccc(/C=C/c2cc(C(F)(F)F)[nH]c(=O)n2)o1 | 16 | -1 | -1 | 23* | -1 | 19 | 33* | 42*
CCOc1ccc(S(=O)(=O)N2CCOCC2)c2ccccc12 | · | 0 | -3 | 2 | -1 | -1 | · | ·
Cc1cccc(C(=O)NNC(=O)c2c(O)c3ccccc3n(C)c2=O)c1 | · | 0 | 2 | -11 | 1 | -10 | · | ·
Cc1cc(C)nc(Nc2nc(C(N)Cc3ccc(F)cc3)cs2)n1 (stereo not drawn) | · | · | 1 | -3 | -3 | · | · | ·
O=C(NCc1ccccc1)C(c1ccncc1)n1c(=O)c(-c2cc3ccccc3[nH]2)nc2ccccc21 (stereo not drawn) | · | · | · | 54* | · | · | 51* | 67*
O=C(Nc1cccc(-c2nc3cccnc3s2)c1)c1cccnc1Cl | · | 3 | 2 | 3 | -1 | 0 | · | ·
COc1ccc(N2CC(O)=C(c3nc(-c4ccc(F)cc4)cs3)C2=N)cc1OC | 4 | 3 | -1 | -11 | 11 | 1 | · | ·
CCC(C)(C)n1nnnc1C(C(C)C)N(Cc1ccco1)Cc1cc2cc3c(cc2[nH]c1=O)OCO3 (stereo not drawn) | 10 | 0 | -2 | 44* | 11 | 15 | 5 | -2
OC(CNCCc1ccccc1)COc1ccc(OCC(O)CNCCc2ccccc2)cc1 (stereo not drawn) | · | 5 | -1 | 1 | -5 | -9 | · | ·
